The values that follow come from ChEMBL document CHEMBL1138525 (J Med Chem, 2009).

Assay [1] has as its target P2Y purinoceptor 2 (Homo sapiens, UniProt P41231, Y198A). In words: Antagonist activity at N-terminal HA epitope-tagged human P2Y2 receptor Y198A mutant expressed in human 1321N1 cells assessed as inhibition of UTP-induced calcium mobilization. The class given is functional, cell-based. The procedure, abridged:
(§1)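 1321N1 cells expressing wild-type or mutant receptor were dye-loaded with Oregon Green BAPTA-1/AM in Krebs-HEPES pH 7.4. Antagonist was preincubated for 20 min at 28 °C in the dark. Cells were then stimulated with UTP at a concentration giving 80-90% of maximal response. Calcium fluorescence read at 520 nm (excitation 485 nm).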
On the technique in general: A change in cytosolic calcium serves as a functional read-out for many receptors and channels.

In assay [2] the target is P2Y purinoceptor 2 (Homo sapiens, UniProt P41231, Y118A). In words: Antagonist activity at N-terminal HA epitope-tagged human P2Y2 receptor Y118A mutant expressed in human 1321N1 cells assessed as inhibition of UTP-induced calcium mobilization. The class given is functional, cell-based. Summed up:
as §1

Assay [3] deals with P2Y purinoceptor 2 (Homo sapiens, UniProt P41231, R177A/R180A). In words: Antagonist activity at N-terminal HA epitope-tagged human P2Y2 receptor R177A_R180A double mutant expressed in human 1321N1 cells assessed as inhibition of UTP-induced calcium mobilization. The format is functional, cell-based. The procedure, abridged: as §1
Sequence of P2Y purinoceptor 2 (Homo sapiens, UniProt P41231, R177A/R180A) (P41231 whole entry R177A/R180A): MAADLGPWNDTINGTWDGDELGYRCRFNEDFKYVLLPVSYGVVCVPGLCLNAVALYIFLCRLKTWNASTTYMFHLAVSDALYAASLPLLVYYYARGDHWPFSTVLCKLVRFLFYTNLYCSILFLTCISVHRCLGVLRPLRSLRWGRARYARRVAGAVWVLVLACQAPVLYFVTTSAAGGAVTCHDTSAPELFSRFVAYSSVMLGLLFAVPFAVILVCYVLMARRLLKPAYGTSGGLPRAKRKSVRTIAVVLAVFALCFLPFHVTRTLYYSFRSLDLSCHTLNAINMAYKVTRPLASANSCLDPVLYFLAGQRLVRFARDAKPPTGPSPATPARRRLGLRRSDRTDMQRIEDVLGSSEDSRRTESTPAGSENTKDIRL
The subject of assay [4] is P2Y purinoceptor 2 (Homo sapiens), P41231 [UNDEFINED MUTATION]. In words: Ratio of IC50 for N-terminal HA epitope-tagged human P2Y2 receptor C278S mutant to IC50 for wild type 3 human P2Y2 receptor.
Assay [5] deals with P2Y purinoceptor 2 (Homo sapiens, UniProt P41231, C278S). In words: Antagonist activity at N-terminal HA epitope-tagged human P2Y2 receptor C278S mutant expressed in human 1321N1 cells assessed as inhibition of UTP-induced calcium mobilization. The class given is functional, cell-based. Summed up: as §1
Sequence of P2Y purinoceptor 2 (Homo sapiens, UniProt P41231, C278S) (P41231 whole entry C278S): as the sequence (P41231 whole entry R177A/R180A) above, with A177R, A180R, C278S counted along it
In assay [6] the target is T1, P2Y purinoceptor 2 (Homo sapiens, UniProt P41231). In words: Antagonist activity at N-terminal HA epitope-tagged wild type 3 human P2Y2 receptor expressed in human 1321N1 cells assessed as inhibition of UTP-induced calcium mobilization. The class given is functional, cell-based. Summed up: as §1
T1 sequence (P41231 whole entry): as the sequence (P41231 whole entry R177A/R180A) above, with A177R, A180R counted along it
Assay [7] deals with P2Y purinoceptor 2 (Homo sapiens, UniProt P41231, Y114A). In words: Antagonist activity at N-terminal HA epitope-tagged human P2Y2 receptor Y114A mutant expressed in human 1321N1 cells assessed as inhibition of UTP-induced calcium mobilization. The class given is functional, cell-based. Summed up:
as §1

Assay [8] deals with T1, P2Y purinoceptor 2. In words: Antagonist activity at N-terminal HA epitope-tagged wild type 4 human P2Y2 receptor expressed in human 1321N1 cells assessed as inhibition of UTP-induced calcium mobilization. The format is functional, cell-based.

Sequence of P2Y purinoceptor 2 (Homo sapiens, UniProt P41231, Y114A) (P41231 whole entry Y114A): as the sequence (P41231 whole entry R177A/R180A) above, with Y114A, A177R, A180R counted along it
Sequence of P2Y purinoceptor 2 (Homo sapiens), P41231 [UNDEFINED MUTATION] (P41231 whole entry, looked up, stated change not applied): as the sequence (P41231 whole entry R177A/R180A) above, with A177R, A180R counted along it
Sequence of P2Y purinoceptor 2 (Homo sapiens, UniProt P41231, Y198A) (P41231 whole entry Y198A): as the sequence (P41231 whole entry R177A/R180A) above, with A177R, A180R, Y198A counted along it
Sequence of P2Y purinoceptor 2 (Homo sapiens, UniProt P41231, Y118A) (P41231 whole entry Y118A): as the sequence (P41231 whole entry R177A/R180A) above, with Y118A, A177R, A180R counted along it

For the compound `COc1ccc(Nc2cc(S(=O)(=O)O)c(N)c3c2C(=O)c2ccccc2C3=O)cc1`, the concentration for half-maximal inhibition (IC50) (as a rule, the concentration that inhibits the measured activity by half) in assay [1] was 21.1 µM; in assay [2] it was 22.4 µM; in assay [3], 26.5 µM; in assay [5] it was 3.44 µM; in assay [6], 21.9 µM; in assay [7], 24.6 µM. Moreover, the IC50 in assay [8] was found to be 21.7 µM. Besides, in assay [4], the Ratio IC50 worked out at 0.2.
